Assay [1] relates to Plasmodium yoelii. Nature of the assay: Antimalarial activity against Plasmodium yoelii YM infected in BALB/c mouse assessed as parasite growth inhibition at 5 mg/kg, sc administered QD for 4 days starting at 2 hrs post infection by Giemsa-staining based microscopic analysis. The following applies: read-out: GI. In kind it is functional. In a few lines:
(§1)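 P. yoelii-infected mice, n=3 per group. Subcutaneous injection once daily for 4 days starting at 2 h post infection. Growth inhibition determined at 24 h post treatment by blood-smear microscopy. Cure time taken as the minimum period to cure all mice in the group.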

Assay [2] relates to Plasmodium yoelii. Nature of the assay: Antimalarial activity against Plasmodium yoelii YM infected in BALB/c mouse assessed as time duration for parasite cure at 5 mg/kg, sc administered QD for 4 days starting at 2 hrs post infection by Giemsa-staining based microscopic analysis. In kind it is functional. The method, boiled down: as §1
Assay [3] deals with Plasmodium yoelii. Nature of the assay: Antimalarial activity against Plasmodium yoelii YM infected in BALB/c mouse assessed as mouse survival at 5 mg/kg, sc administered QD for 4 days starting at 2 hrs post infection by Giemsa-staining based microscopic analysis. The format is functional. The method, boiled down:
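Mice inoculated with 1×106 P. yoelii parasites, then dosed subcutaneously once daily for 4 days starting 2 h post infection. Parasitemia followed by microscopy of blood smears. Survival scored at 40 days post infection in groups of n=3 mice. DMSO-only controls.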

In assay [4] the test system is Plasmodium yoelii. The assay is described as follows: Antimalarial activity against Plasmodium yoelii YM infected in BALB/c mouse assessed as parasite growth inhibition at 10 mg/kg, sc administered QD for 4 days starting at 96 hrs post infection by Giemsa-staining based microscopic analysis. The format is functional. The following applies: read-out: GI. The method, boiled down:
(§2)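 P. yoelii-infected mice, n=3 per group. Subcutaneous injection once daily for 4 days starting at 96 h post infection. Parasitemia followed on blood-smear microscopy, with inhibition measured at 24 h post treatment. Cure time taken as the minimum period to cure all mice; survival recorded at 40 days. DMSO controls included.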

Assay [5] deals with Plasmodium yoelii. Nature of the assay: Antimalarial activity against Plasmodium yoelii YM infected in BALB/c mouse assessed as time duration for parasite cure at 10 mg/kg, sc administered QD for 4 days starting at 96 hrs post infection by Giemsa-staining based microscopic analysis. The format is functional. The method, boiled down:
as §2

For assay [6], the system named is Plasmodium yoelii. Nature of the assay: Antimalarial activity against Plasmodium yoelii YM infected in BALB/c mouse assessed as mouse survival at 10 mg/kg, sc administered QD for 4 days starting at 96 hrs post infection by Giemsa-staining based microscopic analysis. In kind it is functional. The method, boiled down:
(§3)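 Mice inoculated with 1×106 P. yoelii parasites. Subcutaneous dosing for 4 days starting 96 h post infection, given once daily or twice daily 8 h apart. Parasitemia followed on Giemsa-stained blood smears. Survival recorded at 40 days post infection; groups of n=3. DMSO-only mice served as untreated controls.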

For assay [7], the system named is Plasmodium yoelii. Nature of the assay: Antimalarial activity against Plasmodium yoelii YM infected in BALB/c mouse assessed as parasite growth inhibition at 10 mg/kg, sc administered BID for 4 days starting at 96 hrs post infection, 8 hrs apart by Giemsa-staining based microscopic analysis. The format is functional. The conditions noted are these: read-out: GI. The method, boiled down: (§4)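 P. yoelii-infected mice, n=3 per group. Subcutaneous injection twice daily, 8 h apart, for 4 days starting at 96 h post infection. Growth inhibition read from blood smears at 24 h post treatment. Cure time taken as the minimum period to cure all mice in the group. DMSO controls included.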

Assay [8] has as its system Plasmodium yoelii. Nature of the assay: Antimalarial activity against Plasmodium yoelii YM infected in BALB/c mouse assessed as time duration for parasite cure at 10 mg/kg, sc administered BID for 4 days starting at 96 hrs post infection, 8 hrs apart by Giemsa-staining based microscopic analysis. The format is functional. In a few lines: as §4
Assay [9] relates to Plasmodium yoelii. Nature of the assay: Antimalarial activity against Plasmodium yoelii YM infected in BALB/c mouse assessed as mouse survival at 10 mg/kg, sc administered BID for 4 days starting at 96 hrs post infection, 8 hrs apart by Giemsa-staining based microscopic analysis. The format is functional. In a few lines:
as §3

The subject of assay [10] is Plasmodium yoelii. The assay is described as follows: Antimalarial activity against Plasmodium yoelii YM infected in BALB/c mouse assessed as parasite growth inhibition at 30 mg/kg, sc administered BID for 4 days starting at 96 hrs post infection, 8 hrs apart by Giemsa-staining based microscopic analysis. In kind it is functional. The following applies: read-out: GI. The method, boiled down: as §4

The subject of assay [11] is Plasmodium yoelii. Nature of the assay: Antimalarial activity against Plasmodium yoelii YM infected in BALB/c mouse assessed as time duration for parasite cure at 30 mg/kg, sc administered BID for 4 days starting at 96 hrs post infection, 8 hrs apart by Giemsa-staining based microscopic analysis. The format is functional. In a few lines: as §4
Assay [12] deals with Plasmodium yoelii. The assay is described as follows: Antimalarial activity against Plasmodium yoelii YM infected in BALB/c mouse assessed as mouse survival at 30 mg/kg, sc administered BID for 4 days starting at 96 hrs post infection, 8 hrs apart by Giemsa-staining based microscopic analysis. The format is functional. In a few lines:
as §3

Assay [13] deals with Plasmodium yoelii. The assay is described as follows: Antimalarial activity against Plasmodium yoelii YM infected in BALB/c mouse assessed as parasite growth inhibition at 90 mg/kg, sc administered BID for 4 days starting at 96 hrs post infection, 8 hrs apart by Giemsa-staining based microscopic analysis. The format is functional. The following applies: read-out: GI. In a few lines: as §4

For assay [14], the system named is Plasmodium yoelii. The assay is described as follows: Antimalarial activity against Plasmodium yoelii YM infected in BALB/c mouse assessed as time duration for parasite cure at 90 mg/kg, sc administered BID for 4 days starting at 96 hrs post infection, 8 hrs apart by Giemsa-staining based microscopic analysis. In kind it is functional. In a few lines: as §4

Assay [15] has as its system Plasmodium yoelii. Nature of the assay: Antimalarial activity against Plasmodium yoelii YM infected in BALB/c mouse assessed as mouse survival at 90 mg/kg, sc administered BID for 4 days starting at 96 hrs post infection, 8 hrs apart by Giemsa-staining based microscopic analysis. In kind it is functional. In a few lines:
as §3

Assay [16] has as its system Plasmodium yoelii. The assay is described as follows: Antimalarial activity against Plasmodium yoelii YM infected in BALB/c mouse assessed as parasite cure level at 10 to 90 mg/kg, ip administered on days 1 post infection by Giemsa-stained microscopic analysis. The format is functional, organism-based. The method, boiled down:
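Mice (groups of three) inoculated with 1×10^6 P. yoelii parasites. Single intraperitoneal dose of 10, 30 or 90 mg/kg given 24 h after inoculation. DMSO-only untreated group included. Outcome followed by blood-smear microscopy for cure, with survival scored at 40 days post infection.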

Assay [17] relates to Plasmodium falciparum. Nature of the assay: Antimalarial activity against […] asexual blood stage Plasmodium falciparum 3D7 after 72 hrs by SYBR green-based fluorometric analysis. In kind it is functional. The following applies: 3D7, 72 h. In a few lines:
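Mid-ring-stage cultures (~6-10 h post-invasion) at 1% parasitemia and 2% hematocrit, in triplicate. Twofold serial dilutions from a top concentration of 100 nM. Incubated 72 h at 37 °C under 5% CO2/5% O2/90% N2. Lysis buffer containing 5×SYBR Green I added, 20 min in the dark, fluorescence read at ex 485/em 538 nm. EC50 derived.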

The values below come from ChEMBL document CHEMBL4007417, “Target Elucidation by Cocrystal Structures of NADH-Ubiquinone Oxidoreductase of Plasmodium falciparum (PfNDH2) with Small Molecule To Eliminate Drug-Resistant Malaria” (J Med Chem, 2017).

Calls of active or inactive are those of the source. The calls are words filed in the database; no cut-off is given here.

Regarding `CCc1nc(N)nc(N)c1-c1ccc(Cl)cc1` [PYRIMETHAMINE], the inhibition in vivo at 5 mg/kg in [1] is 100%. The Time came to 30 days in [2]; 17 days in assay [5]; 4 days in assay [8]; 4 days in assay [11]; 4 days in assay [14]. Moreover, in assay [3], the survival at 5 mg/kg was 100%. Further, the inhibition in vivo at 10 mg/kg in assay [4] is 98.4%; in assay [7], 100%. The survival at 10 mg/kg in [6] and in assay [9] was 100% throughout. Moreover, the inhibition in vivo at 30 mg/kg in assay [10] is 100%. The survival at 30 mg/kg in [12] amounted to 100%. For the same molecule, the inhibition in vivo at 90 mg/kg in [13] worked out at 100%. Also, in [15], the survival at 90 mg/kg came to 100%. In addition, the outcome in assay [16] was Active.
Turning to `C[C@H]1[C@@H](O)O[C@@H]2O[C@@]3(C)CC[C@H]4[C@H](C)CC[C@@H]1[C@@]24OO3` [ARTENIMOL], the EC50 (in general, the concentration giving half of the maximal effect) in assay [17] was 4.32 nM. Moreover, the inhibition in vivo at 10 mg/kg in [7] turned out to be 100%. Further, the Time in [8] is 15 days; in assay [11], 4 days; in assay [14], 4 days. The survival at 10 mg/kg in [9] worked out at 100%. Further, in [10], the inhibition in vivo at 30 mg/kg is 100%. Also, in assay [12], the survival at 30 mg/kg is 100%. Besides, the inhibition in vivo at 90 mg/kg in [13] stood at 100%. The survival at 90 mg/kg in assay [15] is 100%. The result in assay [16] was Active.
